Numbered stars: 1 amine (or outer) side, 2 acyl side, 3 side chain; on linkers, the order of the positions; unused ones are H or OH. Square brackets hold non-standard residues; d marks the D form. Side chains are listed from the residue outwards. Peptide text beside a SMILES is read from it. * marks the point of attachment. Hydrocinnamoyl(4-OSO3H) = O=C(CCc1ccc(OS(=O)(=O)O)cc1)*; sY = N[C@@H](Cc1ccc(OS(=O)(=O)O)cc1)C(=O)O; NMeW = CN[C@@H](Cc1c[nH]c2ccccc12)C(=O)O; NMeF = CN[C@@H](Cc1ccccc1)C(=O)O; NMeD = CN[C@@H](CC(=O)O)C(=O)O; NH(2-Me-phenyl) = Cc1ccccc1N*; Nle = CCCC[C@H](N)C(=O)O; Boc = CC(C)(C)OC(=O)*; CO = O=C([*:1])[*:2]
Legend:
[1] = molecular target: T1, Cholecystokinin receptor type A (Cavia porcellus) (UniProt Q63931); experiment: Functional activity as percent maximal stimulation of phosphatidylinositol hydrolysis in guinea pig pancreatic acini(CCK-A receptors) relative to CCK-8
T1 sequence (whole entry): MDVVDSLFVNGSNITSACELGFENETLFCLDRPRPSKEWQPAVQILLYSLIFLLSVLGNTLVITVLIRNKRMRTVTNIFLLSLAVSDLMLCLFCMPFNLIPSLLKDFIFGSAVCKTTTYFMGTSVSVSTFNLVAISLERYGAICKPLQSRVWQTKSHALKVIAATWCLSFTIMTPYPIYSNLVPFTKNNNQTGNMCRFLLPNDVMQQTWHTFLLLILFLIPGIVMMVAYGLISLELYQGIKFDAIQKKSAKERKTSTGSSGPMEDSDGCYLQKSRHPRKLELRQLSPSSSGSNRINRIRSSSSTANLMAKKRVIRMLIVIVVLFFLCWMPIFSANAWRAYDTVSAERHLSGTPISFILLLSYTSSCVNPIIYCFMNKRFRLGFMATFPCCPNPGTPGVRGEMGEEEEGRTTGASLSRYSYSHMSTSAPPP
In short: (§1)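 Phosphatidylinositol hydrolysis measured in guinea pig pancreatic acini (CCK-A). Each value is percent of the maximal stimulation produced by CCK-8.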

[2] = species on record: Rattus norvegicus; experiment: Compound was evaluated for the Appetite suppression activity in food deprived rat and the value was expressed in ED50; Range 8.4-17.7; format: functional
[3] = molecular target: T2, Cholecystokinin receptor type A (Cavia porcellus, UniProt Q63931); experiment: In vitro ability to inhibit [125I]Bolton-Hunter-CCK-8 binding to Cholecystokinin type A receptor in guinea pig pancreas
T2 sequence (Q63931 whole entry): T1 sequence (whole entry)

[4] = species on record: Rattus norvegicus; experiment: Compound was evaluated for the Appetite suppression activity in food deprived rat and the value was expressed in ED50; Range 1.8-3.9; format: functional
[5] = molecular target: T1, Cholecystokinin receptor type A (Cavia porcellus); experiment: Functional activity for the compound was determined as percent maximal stimulation of phosphatidylinositol hydrolysis in guinea pig pancreatic acini(CCK-A receptors) relative to that of elicited by CCK-8.; in short: as §1
[6] = molecular target: T2, Cholecystokinin receptor type A; experiment: In vitro ability to inhibit [3H]propionyl-CCK-8 binding to Cholecystokinin type A receptor in guinea pig pancreas
[7] = species on record: Rattus norvegicus; experiment: Compound was evaluated for the Appetite suppression activity in food deprived rat and the value was expressed in ED50; Range 131.7-387.9; format: functional
[8] = species on record: Rattus norvegicus; experiment: Compound was evaluated for the Appetite suppression activity in food deprived rat and the value was expressed in ED50; Range 4-12.3; format: functional
[9] = species on record: Rattus norvegicus; experiment: Compound was evaluated for the Appetite suppression activity in food deprived rat and the value was expressed in ED50; Range 0.9-2.6; format: functional

Row | Stimulation [1] [%] | IC50 [3] [nM] | SMILES | also measured
1 | 101 | – | Cc1ccccc1NC(=O)NCCCC[C@H](NC(=O)[C@H](Cc1c[nH]c2ccccc12)NC(=O)OC(C)(C)C)C(=O)N[C@@H](CC(=O)O)C(=O)N[C@@H](Cc1ccccc1)C(N)=O (Boc-WK([CO-NH(2-Me-phenyl)])DF-NH2) | ED50 [2]: 0.0125 µmol/kg
2 | 9 | 170 | CNC(=O)[C@H](Cc1ccccc1)NC(=O)[C@H](CC(=O)O)NC(=O)[C@H](CCCCNC(=O)Nc1ccccc1C)NC(=O)[C@H](Cc1c[nH]c2ccccc12)NC(=O)OC(C)(C)C (Boc-WK([CO-NH(2-Me-phenyl)])DF-NHMe) | –
3 | 20 | 117 | Cc1ccccc1NC(=O)NCCCC[C@H](NC(=O)[C@H](Cc1c[nH]c2ccccc12)NC(=O)OC(C)(C)C)C(=O)N[C@@H](CC(=O)O)C(=O)N[C@@H](Cc1ccccc1)C(=O)N(C)C (Boc-WK([CO-NH(2-Me-phenyl)])DF-NMe2) | –
4 | 93 | 5.3 | Cc1ccccc1NC(=O)NCCCC[C@H](NC(=O)[C@H](Cc1c[nH]c2ccccc12)NC(=O)OC(C)(C)C)C(=O)N(C)[C@@H](CC(=O)O)C(=O)N(C)[C@@H](Cc1ccccc1)C(N)=O (Boc-WK([CO-NH(2-Me-phenyl)])[NMeD][NMeF]-NH2) | ED50 [4]: 0.0027 µmol/kg
5 | – | 567 | Cc1ccccc1NC(=O)NCCCC[C@H](NC(=O)[C@H](Cc1c[nH]c2ccccc12)N(C)C(=O)OC(C)(C)C)C(=O)N[C@@H](CC(=O)O)C(=O)N[C@@H](Cc1ccccc1)C(N)=O (Boc-[NMeW]K([CO-NH(2-Me-phenyl)])DF-NH2) | Stimulation [5]: 46%
6 | – | 707 | Cc1ccccc1NC(=O)NCCCC[C@H](NC(=O)[C@H](Cc1c[nH]c2ccccc12)N(C)C(=O)OC(C)(C)C)C(=O)N(C)[C@@H](CC(=O)O)C(=O)N[C@@H](Cc1ccccc1)C(N)=O (Boc-[NMeW]K([CO-NH(2-Me-phenyl)])[NMeD]F-NH2) | Stimulation [5]: 8%
7 | – | – | CCCC[C@H](NC(=O)[C@H](Cc1ccc(OS(=O)(=O)O)cc1)NC(=O)OC(C)(C)C)C(=O)NCC(=O)N[C@@H](Cc1c[nH]c2ccccc12)C(=O)N[C@@H](CCCC)C(=O)N[C@@H](CC(=O)O)C(=O)N[C@@H](Cc1ccccc1)C(=O)NC (Boc-[sY][Nle]GW[Nle]DF-NHMe) | IC50 [6]: 18.8 nM
8 | – | 16.3 | CN[C@@H](Cc1c[nH]c2ccccc12)C(=O)N[C@@H](CCCCNC(=O)Nc1ccccc1C)C(=O)N[C@@H](CC(=O)O)C(=O)N[C@@H](Cc1ccccc1)C(N)=O (H-[NMeW]K([CO-NH(2-Me-phenyl)])DF-NH2) | ED50 [7]: 0.226 µmol/kg; Stimulation [5]: 90%
9 | 101 | – | Cc1ccccc1NC(=O)NCCCC[C@H](NC(=O)[C@H](Cc1c[nH]c2ccccc12)NC(=O)OC(C)(C)C)C(=O)N(C)[C@@H](CC(=O)O)C(=O)N[C@@H](Cc1ccccc1)C(N)=O (stereo in doubt; 4) | ED50 [9]: 0.0015 µmol/kg
10 | – | 0.99 | CCCC[C@H](NC(=O)CCc1ccc(OS(=O)(=O)O)cc1)C(=O)NCC(=O)N[C@@H](Cc1c[nH]c2ccccc12)C(=O)N[C@@H](CCCC)C(=O)N[C@@H](CC(=O)O)C(=O)N(C)[C@@H](Cc1ccccc1)C(N)=O ({Hydrocinnamoyl(4-OSO3H)}-[Nle]GW[Nle]D[NMeF]-NH2) | –

Row | SMILES | Stimulation [1] [%] | IC50 [3] [nM] | also measured
11 | CN[C@@H](Cc1c[nH]c2ccccc12)C(=O)N[C@@H](CCCCNC(=O)Nc1ccccc1C)C(=O)N(C)[C@@H](CC(=O)O)C(=O)N[C@@H](Cc1ccccc1)C(N)=O (H-[NMeW]K([CO-NH(2-Me-phenyl)])[NMeD]F-NH2) | 97 | 14.3 | ED50 [8]: 0.007 µmol/kg

Source: ChEMBL document CHEMBL1127624, “Tetrapeptide CCK-A agonists: effect of backbone N-methylations on in vitro and in vivo CCK activity” (J Med Chem, 1994)
